The values below come from ChEMBL document CHEMBL4052590, “Anti-Osteoporotic Activity of Harpagoside by Upregulation of the BMP2 and Wnt Signaling Pathways in Osteoblasts and Suppression of Differentiation in Osteoclasts” (J Nat Prod, 2017).

Calls of active or inactive are those of the source. No cut-off for these calls is given here.

In test [1] the test system is Mus musculus. Put plainly: Effect on […] level in serum of OVX-induced bone loss ICR mouse model at 2 mg/kg, po for 12 weeks by ELISA (reference value: 8.2 +/- 0.4 mg/dl). It counts as functional. Background: An ELISA detects its analyte on a solid surface through an enzyme-linked reagent.
The next test has as its system Osteoclast. As to the kind of experiment: Inhibition of RANKL/M-CSF-induced osteoclast differentiation in mouse bone marrow-derived osteoclasts assessed as downregulation of TRAP protein expression up to 4 uM after 48 hrs by Western blot analysis. It counts as functional, cell-based. The method, boiled down:
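Mouse bone marrow cells were taken from 4-week-old mice and primed 24 h in 30 ng/mL M-CSF. They were then given 100 ng/mL RANKL plus 30 ng/mL M-CSF, with or without compound, for 48 h. Lysates were made in boiling SDS buffer and quantified by BCA. 40–50 μg was run on SDS-PAGE and immunoblotted on PVDF with β-actin reference and ECL read-out.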
(In general: A western blot detects proteins with antibodies after separation by electrophoresis.)

The subject of test [2] is MC3T3-E1. Put plainly: Induction of OCN mRNA expression in mouse MC3T3-E1 cells up to 4 uM after 48 hrs in presence of ascorbic acid and beta-glycerophosphate by real-time PCR analysis. For orientation: In qPCR the cycle at which signal appears reflects the starting amount.
Test [3] relates to Mus musculus. Put plainly: Effect on C-terminal telopeptide level in serum of OVX-induced bone loss ICR mouse model at 10 mg/kg, po for 12 weeks by ELISA (reference value: 95.7 +/- 3.8 ng/ml). It counts as functional.
Test [4] has as its system Mus musculus. As to the kind of experiment: Anti-osteoporotic activity in ovariectomized ICR mouse assessed as increase in trabecular thickness in femur at 2 to 10 mg/kg, po after 12 weeks by microcomputed tomography. Type of test: functional, organism-based.
For test [5], the system named is Mus musculus. Put plainly: Effect on alkaline phosphatase activity in serum of OVX-induced bone loss ICR mouse model at 5 mg/kg, po for 12 weeks using p-NPP as substrate (reference value: 84.9 +/- 4.2 U/L). Type of test: functional.
The subject of test [6] is Mus musculus. Put plainly: Effect on calcium level in serum of OVX-induced bone loss ICR mouse model at 5 mg/kg, po for 12 weeks by ELISA (reference value: 9.3 +/- 0.3 mg/dl). It counts as functional.
Test [7] relates to MC3T3-E1. As to the kind of experiment: Upregulation of beta-catenin protein expression in mouse MC3T3-E1 cells after 48 hrs in presence of ascorbic acid and beta-glycerophosphate by Western blot analysis. It counts as functional, cell-based.
Test [8] has as its system Mus musculus. As to the kind of experiment: Anti-osteoporotic activity in ovariectomized ICR mouse assessed as suppression of changes in trabecular separation in femur at 2 to 10 mg/kg, po after 12 weeks by microcomputed tomography. It counts as functional, organism-based.
Test [9] concerns MC3T3-E1. As to the kind of experiment: Upregulation of OPN protein expression in 2 days differentiated mouse MC3T3-E1 cells up to 4 uM after 48 hrs in presence of ascorbic acid and beta-glycerophosphate by Western blot analysis. It counts as functional, cell-based.
Test [10] has as its system Mus musculus. Put plainly: Anti-osteoporotic activity in po dosed OVX-induced bone loss ICR mouse model assessed as decrease in trabecular bone destruction in femur administered for 12 weeks by microcomputed tomography. It counts as functional, organism-based.
The subject of test [11] is Mus musculus. As to the kind of experiment: Effect on calcium level in serum of OVX-induced bone loss ICR mouse model at 2 mg/kg, po for 12 weeks by ELISA (reference value: 9.3 +/- 0.3 mg/dl). Type of test: functional.
The species entered for test [12] is Mus musculus. Put plainly: Activation of Wnt signaling pathway in mouse MC3T3-E1 cells assessed as increase in Runx2 protein expression up to 4 uM after 48 hrs in presence of ascorbic acid and beta-glycerophosphate by Western blot analysis. It counts as cell-based. The method, boiled down: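 MC3T3-E1 cells given 400 μM ascorbic acid plus 5 mM β-glycerophosphate, exposed to test compound or not for 48 h. Lysed in boiling SDS sample buffer, protein measured by BCA. 40−50 μg of lysate run on 8% or 10% SDS-PAGE and transferred to PVDF. Blocked in 5% milk, probed with primary antibodies for 3 h at room temperature or overnight at 4 °C, detected by ECL.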

Consider `C[C@]1(OC(=O)/C=C/c2ccccc2)C[C@@H](O)[C@]2(O)C=CO[C@@H](O[C@@H]3O[C@H](CO)[C@@H](O)[C@H](O)[C@H]3O)[C@@H]21` [HARPAGOSIDE], for which the Activity with Mus musculus [1] is 7.9 mg/dL; in the test on Mus musculus [3] it was 80.7 ng/mL; in the test on Mus musculus [5] it was 82.6 U/L; in the test with Mus musculus [6] it was 9.6 mg/dL; in the test on MC3T3-E1 [7] it was “Dose-dependent effect”; with MC3T3-E1 [9], “Dose-dependent effect”. Besides, the Activity entry with Mus musculus [10] is “Dose-dependent effect”; with Mus musculus [11], 9.3 mg/dL. For the same compound, in the test with Osteoclast, the inhibition result was “Active”. In addition, the outcome in the test on MC3T3-E1 [2], in the test on Mus musculus [4], in the test with Mus musculus [8] and in the test filed under Mus musculus [12] was Active.
